According to ChEMBL document CHEMBL1122988, “Studies on antianaphylactic agents. 7. Synthesis of antiallergic 5-oxo-5H-[1]benzopyrano[2,3-b]pyridines” (1985):

Legend:
Type in all cases: functional
[1] = system: Rattus norvegicus; assay: Anti-passive cutaneous anaphylaxis activity in rat (intravenous administration); details: read-out: ID50 (the source's name)
Method in brief: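 Male Sprague-Dawley rats (8 weeks, ~280 g) were sensitized passively. Antiserum was raised with egg albumin im plus killed B. pertussis ip, and diluted fourfold. Four 0.05-mL intradermal dorsal injections were given, with a 72-h latency. Challenge was iv with 5 mg egg albumin plus 10 mg Evans blue in 1 mL saline. Drug in saline or PEG 400 was given iv immediately before challenge. Dye leakage area was read at 30 min. ID50 came from a least-squares log dose–area fit.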

[2] = system: Rattus norvegicus; assay: Compound was evaluated for anti passive cutaneous anaphylaxis activity in nonfasted rats administered oral route; details: read-out: ID50 (the source's name)
Method in brief: (§1)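 Homologous rat PCA in male Sprague-Dawley rats (8 weeks, ~280 g). Skin sites received 72 h of exposure to fourfold-diluted egg albumin antiserum. Drug was suspended in 5% gum arabic and given orally 5 min before iv challenge with egg albumin and Evans blue. Rats were bled 30 min later and dye leakage area (mm2) was measured. ID50 came from least-squares log dose regression, with Fieller fiducial limits.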

[3] = system: Rattus norvegicus; assay: Compound was evaluated for anti passive cutaneous anaphylaxis activity in nonfasted rat, administered through intravenous route; details: oral, in the assay text read “oral” for “intravenous”, read-out: ID50 (the source's name)
[4] = system: Rattus norvegicus; assay: Compound was evaluated for anti passive cutaneous anaphylaxis activity in fasted rat, administered through intravenous route; details: oral, in the assay text read “oral” for “intravenous”, read-out: ID50 (the source's name)
[5] = system: Rattus norvegicus; assay: Compound was evaluated for anti passive cutaneous anaphylaxis activity in fasted rats administered oral route; details: read-out: ID50 (the source's name); method in brief: as §1

Structure (SMILES) | ED50 [1] | further results
COc1cccc2c(=O)c3cc(C(=O)O)c(N)nc3oc12 | 0.45 mg/kg | –
CONc1nc2oc3ccc(C(C)C)cc3c(=O)c2cc1-c1nn[nH]n1 | 0.19 mg/kg | –
CCCCONc1nc2oc3ccc(C(C)C)cc3c(=O)c2cc1C(=O)O | 0.028 mg/kg | ED50 [2]: 3.5 mg/kg
CCCCc1ccc2oc3nc(N)c(C(=O)O)cc3c(=O)c2c1 | 1.1 mg/kg | –
CC(C)c1ccc2oc3nc(N)c(-c4nn[nH]n4)cc3c(=O)c2c1 | 0.064 mg/kg | –
CCc1ccc2oc3ncc(C(=O)O)cc3c(=O)c2c1 | 0.034 mg/kg | ED50 [3]: 0.95 mg/kg; ED50 [4]: 0.18 mg/kg
CCc1ccc2oc3nc(N)c(C(=O)O)cc3c(=O)c2c1 | 0.14 mg/kg | ED50 [3]: 5.4 mg/kg
CC(C)c1ccc2oc3nc(N)c(C(=O)O)cc3c(=O)c2c1 [AMLEXANOX] | 0.032 mg/kg | ED50 [5]: 0.73 mg/kg; ED50 [2]: 6.1 mg/kg
O=C(O)c1cc2c(=O)c3ccccc3oc2nc1O | 0.62 mg/kg | –
Cc1cc(C)c2oc3nc(O)c(C(=O)O)cc3c(=O)c2c1 | 0.12 mg/kg | –
COc1cccc2c(=O)c3cc(C(=O)O)c(O)nc3oc12 | 0.1 mg/kg | –
COc1ccc2oc3nc(O)c(C(=O)O)cc3c(=O)c2c1 | 0.042 mg/kg | –
CONc1nc2oc3ccc(C(C)C)cc3c(=O)c2cc1C(=O)O | 0.0076 mg/kg | ED50 [5]: 0.59 mg/kg; ED50 [2]: 4.6 mg/kg
O=C(O)c1cnc2oc3ccccc3c(=O)c2c1 | 0.63 mg/kg | –
CC(C)c1ccc2oc3ncc(-c4nn[nH]n4)cc3c(=O)c2c1 | 0.0096 mg/kg | ED50 [5]: 0.034 mg/kg; ED50 [2]: 0.46 mg/kg
CCc1ccc(O)c(C(=O)c2cc(C(=O)O)c(C)nc2O)c1 | > 20 mg/kg | –

Structure (SMILES) | ED50 [1] | further results
CCc1ccc2oc3nc(C)c(C(=O)O)cc3c(=O)c2c1 | 0.73 mg/kg | –
CCc1ccc2oc3ncc(-c4nn[nH]n4)cc3c(=O)c2c1 | 0.11 mg/kg | ED50 [2]: 6.4 mg/kg
CNc1nc2oc3ccc(C(C)C)cc3c(=O)c2cc1C(=O)O | 0.39 mg/kg | –
O=C([O-])c1cc(=O)c2c(OCC(O)COc3cccc4oc(C(=O)[O-])cc(=O)c34)cccc2o1.[Na+].[Na+] [CROMOLYN SODIUM] | 1.4 mg/kg | –
CCONc1nc2oc3ccc(C(C)C)cc3c(=O)c2cc1C(=O)O | 0.014 mg/kg | –
O=c1c2cc(-c3nn[nH]n3)cnc2oc2ccc3ccccc3c12 | 0.84 mg/kg | –
CC(C)c1ccc2oc3ncc(C(=O)O)cc3c(=O)c2c1 | 0.059 mg/kg | ED50 [2]: 1.2 mg/kg
CCc1ccc2oc3nc(O)c(C(=O)O)cc3c(=O)c2c1 | 0.041 mg/kg | –
Cc1ccc2oc3nc(O)c(C(=O)O)cc3c(=O)c2c1 | 0.1 mg/kg | –
O=c1c2ccccc2oc2ncc(-c3nn[nH]n3)cc12 | 0.44 mg/kg | –
CC(C)(C)c1ccc2oc3ncc(-c4nn[nH]n4)cc3c(=O)c2c1 | 0.047 mg/kg | ED50 [2]: 6 mg/kg
CC(C)c1ccc2oc3nc(O)c(C(=O)O)cc3c(=O)c2c1 | 0.02 mg/kg | –
CCc1ccc2oc3nc(OC)c(C(=O)O)cc3c(=O)c2c1 | 0.5 mg/kg | –
Cc1cc(C)c2oc3ncc(-c4nn[nH]n4)cc3c(=O)c2c1 | 0.31 mg/kg | –
CC(C)c1ccc2oc3nc(NO)c(C(=O)O)cc3c(=O)c2c1 | 0.018 mg/kg | ED50 [2]: 1 mg/kg
